Blank lines part the entries; values can stand above or below the compound they belong to. The source made the active and inactive calls. The calls are words filed in the database; no cut-off is given here.
How the values were obtained:
[1] = Tmax in Sprague-Dawley rat at 20 mg/kg, ig by LC/MS/MS analysis; assay type: ADME, organism-based; conditions: in vivo, po
Summary of the method: (§1)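 SD rats, three male and three female. Given iv at 5 mg/kg and intragastric at 20 mg/kg; the oral dose went by gavage in 20% 1,2-propanediol/80% water. Heparinized blood was sampled over 32 h post dose. Plasma was extracted with EtOAc and measured by LC/MS/MS. Non-compartmental analysis gave the PK parameters (n = 6).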

Rattus norvegicus [2] = assay: Clearance in Sprague-Dawley rat at 20 mg/kg, ig by LC/MS/MS analysis; assay type: ADME, organism-based; conditions: in vivo, po; summary of the method: as §1
Rattus norvegicus [3] = assay: Clearance in Sprague-Dawley rat at 5 mg/kg, iv by LC/MS/MS analysis; assay type: ADME, organism-based; conditions: in vivo; summary of the method: as §1
[4] = AUC (0 to infinity) in Sprague-Dawley rat at 20 mg/kg, ig by LC/MS/MS analysis; assay type: ADME, organism-based; set-up: dose 20 mg/kg, route intragastric, time infinity; conditions: in vivo, po; summary of the method: as §1
Mus musculus [5] = assay: Hypoglycemic activity in db/db mouse assessed as decrease in blood glucose level at 30 mg/kg, po administered as single dose measured at 3 hrs post last dose (reference value: 0.0 +/- 4.1%); assay type: functional; set-up: scale not given: the % may be the effect or the level left
Mus musculus [6] = assay: Hypoglycemic activity in db/db mouse assessed as decrease in blood glucose level at 30 mg/kg, po treated for 3 week measured at 3 hrs post last dose (reference value: 0.0 +/- 6.8%); assay type: functional; set-up: scale not given: the % may be the effect or the level left
Mus musculus [7] = assay: Hypoglycemic activity in db/db mouse assessed as decrease in blood glucose level at 30 mg/kg, po treated for 1 week measured at 3 hrs post last dose (reference value: 0.0 +/- 8.6%); assay type: functional; set-up: scale not given: the % may be the effect or the level left
Mus musculus [8] = assay: Hypolipemic activity in db/db mouse assessed as plasma fasting triglyceride level at 30 mg/kg, po treated for 3 consecutive weeks (reference value: 0.70 to 0.97 mM); assay type: functional
[9] = Bioavailability in Sprague-Dawley rat at 20 mg/kg, ig by LC/MS/MS analysis; assay type: ADME, organism-based; conditions: in vivo, po; summary of the method: as §1
Rattus norvegicus [10] = assay: Volume of distribution in Sprague-Dawley rat at 20 mg/kg, ig by LC/MS/MS analysis; assay type: ADME, organism-based; conditions: in vivo, po; summary of the method: as §1
Mus musculus [11] = assay: Hypolipemic activity in db/db mouse assessed as total plasma cholesterol level at 30 mg/kg, po treated for 3 consecutive weeks (reference value: 6.05 to 6.98 mM); assay type: functional
[12] = AUC (0 to t) in Sprague-Dawley rat at 5 mg/kg, iv by LC/MS/MS analysis; assay type: ADME, organism-based; conditions: in vivo; summary of the method: as §1
[13] = AUC (0 to t) in Sprague-Dawley rat at 20 mg/kg, ig by LC/MS/MS analysis; assay type: ADME, organism-based; conditions: in vivo, po; summary of the method: as §1
Rattus norvegicus [14] = assay: Volume of distribution in Sprague-Dawley rat at 5 mg/kg, iv by LC/MS/MS analysis; assay type: ADME, organism-based; conditions: in vivo; summary of the method: as §1
[15] = AUC (0 to infinity) in Sprague-Dawley rat at 5 mg/kg, iv by LC/MS/MS analysis; assay type: ADME, organism-based; set-up: dose 5 mg/kg, route intravenous, time infinity; conditions: in vivo; summary of the method: as §1
Rattus norvegicus [16] = assay: Half life in Sprague-Dawley rat at 20 mg/kg, ig by LC/MS/MS analysis; assay type: ADME, organism-based; conditions: in vivo, po; summary of the method: as §1
Mus musculus [17] = assay: Potency index, ratio of test compound to GY3 hypoglycemic activity in db/db mouse assessed as decrease in blood glucose level at 30 mg/kg, po treated for 3 week measured at 3 hrs post last dose; assay type: functional
Rattus norvegicus [18] = assay: Half life in Sprague-Dawley rat at 5 mg/kg, iv by LC/MS/MS analysis; assay type: ADME, organism-based; conditions: in vivo; summary of the method: as §1
Mus musculus [19] = assay: Hypoglycemic activity in db/db mouse assessed as decrease in blood glucose level at 30 mg/kg, po treated for 2 week measured at 3 hrs post last dose (reference value: 0.0 +/- 4.0%); assay type: functional; set-up: scale not given: the % may be the effect or the level left
Mus musculus [20] = assay: Toxicity in db/db mouse assessed as increase in body weight at 30 mg/kg, po treated for 1 to 3 weeks measured at 3 hrs post last dose relative to control; assay type: organism-based; conditions: in vivo
[21] = Cmax in Sprague-Dawley rat at 20 mg/kg, ig by LC/MS/MS analysis; assay type: ADME, organism-based; set-up: dose 20 mg/kg, route intragastric; conditions: in vivo, po; summary of the method: as §1
[22] = target: T1, AMP-activated protein kinase, AMPK (Homo sapiens) (UniProt P54646+O43741+P54619+Q9UGJ0+Q9Y478+Q13131+Q9UGI9); assay: Activation of AMPK in human HepG2 cells assessed as induction of glucose consumption at 1 uM treated over 24 hrs by glucose oxidase method relative to control; assay type: cell-based
Summary of the method: (§2)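 HepG2 cells kept in DMEM (25 mM D-glucose) with 10% serum at 37 °C, 5% CO2. At 80-90% confluence the medium was switched to serum-free RPMI-1640 with 11.1 mM glucose and 0.2% BSA. Compounds in DMSO (0.5% v/v vehicle control) were given for 24 h. Medium glucose was read by glucose oxidase; consumption = cell-free blank wells minus cell wells. Student's t test against control.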

HepG2 [23] = assay: Activation of AMPKalpha in human HepG2 cells assessed as ACC phosphorylation at Ser79 residue at 10 uM by Western blot analysis; assay type: cell-based
Summary of the method: (§3)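 HepG2 cells were treated at 10 μM and lysed in pH 7.5 Tris buffer containing NaF, β-glycerophosphate, EDTA/EGTA, Triton X-100 and protease inhibitors, then cleared at 10,000 × g for 30 min at 4 °C. Equal lysate volumes were run on 8% SDS-PAGE and transferred to PVDF. Blots were probed for p-AMPKα (Thr172) and p-ACC (Ser79) with HRP secondary antibodies.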

[24] = target: T1, AMP-activated protein kinase, AMPK (Homo sapiens); assay: Activation of AMPK in human HepG2 cells assessed as induction of glucose consumption at 10 uM treated over 24 hrs by glucose oxidase method relative to control; assay type: cell-based; summary of the method: as §2
[25] = target: T1, AMP-activated protein kinase, AMPK (Homo sapiens); assay: Activation of AMPK in human HepG2 cells assessed as induction of glucose consumption at 0.1 uM treated over 24 hrs by glucose oxidase method relative to control; assay type: cell-based; summary of the method: as §2
[26] = target: T1, AMP-activated protein kinase, AMPK (Homo sapiens); assay: Activation of AMPK in human HepG2 cells assessed as induction of glucose consumption treated over 24 hrs by glucose oxidase method; assay type: cell-based; summary of the method: as §2
HepG2 [27] = assay: Induction of AMPKalpha phosphorylation at Thr172 residue in human HepG2 cells at 10 uM by Western blot analysis; assay type: cell-based; summary of the method: as §3
[28] = target: T1, AMP-activated protein kinase, AMPK (Homo sapiens); assay: Activation of AMPK in human HepG2 cells assessed as induction of glucose consumption at 1 mM treated over 24 hrs by glucose oxidase method relative to control; assay type: cell-based; summary of the method: as §2

- Tmax [1]: 7.83 h
- CL (Rattus norvegicus [2]): 7.5 mL/min/kg
- CL (Rattus norvegicus [3]): 1.2 mL/min/kg
- AUC(0-inf) [4]: 48300 ng·h/mL
- bioavailability [9]: 20.2%
- Vd (Rattus norvegicus [10]): 9.98 L/kg
- AUC(0-t) [12]: 39600 ng·h/mL
- AUC(0-t) [13]: 32000 ng·h/mL
- Vd (Rattus norvegicus [14]): 2.7 L/kg
- AUC(0-inf) [15]: 71000 ng·h/mL
- t1/2 (Rattus norvegicus [16]): 6.46 h
- t1/2 (Rattus norvegicus [18]): 7.2 h
- Cmax [21]: 2320 ng/mL
SMILES: O=C(O)C1CCc2c(c3cc(OCc4ccccc4)ccc3n2C(=O)c2ccc(Cl)cc2)C1 (stereo in doubt; 7a) [listing 1 of 2 here]
- Activity (Mus musculus [5]): 30.6%
- Activity (Mus musculus [6]): 28%
- Activity (Mus musculus [7]): 29.3%
- Activity (Mus musculus [8]): 0.54 mM
- Activity (Mus musculus [11]): 6.93 mM
- Ratio (Mus musculus [17]): 2
- Activity (Mus musculus [19]): 19.6%
- Activity (Mus musculus [20]): 10.4%

- Activity [22]: 30.2%
- Activity [24]: 72.9 to 82.5%
- Activity [25]: 15.5%
- Activity [26]: Dose-dependent effect
SMILES: O=C(O)C1CCc2c(c3cc(OCc4ccccc4)ccc3n2C(=O)c2ccc(Cl)cc2)C1 (stereo in doubt; 7a) [listing 2 of 2 here]
- Activity (HepG2 [23]): Active
- Activity (HepG2 [27]): Active

- Activity [24]: 75.2%
SMILES: O=C(O)C1CCc2c(c3cc(OCc4ccccc4)ccc3n2C(=O)c2ccc(F)cc2)C1 (centres undefined)

- Activity [22]: 35.6%
- Activity [24]: 76.4 to 85.5%
- Activity [25]: 12.9%
- Activity [26]: Dose-dependent effect
SMILES: O=C(O)C1CCc2c(c3cc(OCc4ccccc4)ccc3n2C(=O)c2ccc(Cl)cc2)C1 (single isomer, unassigned; (-))
- Activity (HepG2 [23]): Active
- Activity (HepG2 [27]): Active

- Activity [22]: 32.2%
- Activity [24]: 62.1 to 68.7%
- Activity [25]: 4.89%
- Activity [26]: Dose-dependent effect
SMILES: CC(Oc1ccc2c(c1)c1c(n2C(=O)c2ccc(Cl)cc2)CCC(C(=O)O)C1)c1ccccc1 (centres undefined)
- Activity (HepG2 [23]): Active
- Activity (HepG2 [27]): Active

Continued, compound first:

SMILES: Cc1c(CC(=O)O)c2cc(OCc3ccccc3)ccc2n1C(=O)c1ccc(Cl)cc1
- Activity (Mus musculus [5]): 32.9%
- Activity (Mus musculus [6]): 13.5%
- Activity (Mus musculus [7]): 25.7%
- Activity (Mus musculus [8]): 0.79 mM
- Activity (Mus musculus [11]): 7.78 mM
- Activity (Mus musculus [19]): 30.3%
- Activity (Mus musculus [20]): 8.5%

SMILES: O=C(O)C1CCc2c(c3cc(OCc4ccccc4)ccc3n2Cc2ccc(Cl)cc2)C1 (centres undefined)
- Activity [24]: 32.7%

SMILES: N#Cc1ccc(COc2ccc3c(c2)c2c(n3C(=O)c3ccc(Cl)cc3)CCC(C(=O)O)C2)cc1 (centres undefined)
- Activity [22]: 26.8%
- Activity (HepG2 [23]): Active
- Activity [24]: 50.2 to 72.8%
- Activity [25]: 9.65%
- Activity [26]: Dose-dependent effect
- Activity (HepG2 [27]): Active

SMILES: O=C(O)C1CCc2c(c3cc4c(cc3n2C(=O)c2ccc(Cl)cc2)OCO4)C1 (centres undefined)
- Activity [24]: 55.1%

SMILES: CN(C)C(=N)NC(=N)N
- Activity [28]: 60.4 to 63.7%

SMILES: COc1ccc(S(=O)(=O)n2c3c(c4cc5c(cc42)OCO5)CC(C(=O)O)CC3)cc1 (centres undefined)
- Activity [24]: 40.3%

SMILES: Cc1ccc(Cn2c3c(c4cc(OCc5ccccc5)ccc42)CC(C(=O)O)CC3)cc1 (centres undefined)
- Activity [24]: 42.2%

SMILES: O=C(O)c1ccccc1-c1ccc(Cn2c3c(c4cc(OCc5ccccc5)ccc42)CC(C(=O)O)CC3)cc1 (centres undefined)
- Activity [24]: 27.5%
